Bioassay records (PubChem BioAssay)
AF4-AF9 inh – MLL-AF4/AF9 protein interaction inhibition; inhibition, % at 10 µM; AlphaScreen, biotin-AF4 peptide binding to FLAG-AF9; P42568; actives 0.47% (n = 350,000); AID 651704;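 active = every replicate reaching a set inhibition limit, whatever the replicate mean, cut at about 25% in these data; inconclusive = mean inhibition reaches that limit but some replicates miss it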
Target sequence (P42568 whole entry, looked up): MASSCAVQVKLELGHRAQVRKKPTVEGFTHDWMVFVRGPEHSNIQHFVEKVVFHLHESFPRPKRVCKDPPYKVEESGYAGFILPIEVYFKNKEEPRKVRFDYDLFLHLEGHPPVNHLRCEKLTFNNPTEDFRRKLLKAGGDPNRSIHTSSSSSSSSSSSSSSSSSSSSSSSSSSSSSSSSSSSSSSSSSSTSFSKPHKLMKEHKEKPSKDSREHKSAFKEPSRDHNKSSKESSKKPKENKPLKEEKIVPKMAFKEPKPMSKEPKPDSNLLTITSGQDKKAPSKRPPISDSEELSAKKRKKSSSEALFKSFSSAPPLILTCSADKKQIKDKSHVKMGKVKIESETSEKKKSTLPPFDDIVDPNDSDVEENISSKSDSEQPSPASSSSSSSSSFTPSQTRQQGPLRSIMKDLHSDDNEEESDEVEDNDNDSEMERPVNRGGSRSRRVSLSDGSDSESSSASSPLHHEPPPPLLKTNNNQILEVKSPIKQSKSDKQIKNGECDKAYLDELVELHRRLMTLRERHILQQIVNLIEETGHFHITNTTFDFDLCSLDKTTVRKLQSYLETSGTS
S100A4 MyoIIA – inhibitors of human S100A4 binding to myosin IIA peptide | P26447 | S100A4/TAMRA-MyoIIA peptide fluorescence polarization | inhibition, % at 10.7 µM | actives 0.14% (n = 360,000) | AID 652163;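 active = mean inhibition of at least 70% across replicates, with every replicate also reaching that level; inconclusive = mean inhibition reaches 70% but some replicates fall short; inactive = mean inhibition below 70%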
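incubation = readout 5 min after mixing, signal stable up to 60 min | system = S100A4 monomer protein | buffer or medium = HEPES pH 7.2 with CaCl2, KCl, NaCl, DTT, Triton | benchmarks = neutral control DMSO, positive control TFP | also added = fluorescent myosin IIA peptide, 5 nM | compound dosing = one concentration per compound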
SIRT5 inh – inhibitors of human sirtuin-5 desuccinylase; Q9NXA8; Purified SirT5, succinyl-peptide AMC, trypsin-coupled fluorescence; inhibition, % at 15 µM; actives 1.1% (n = 330,000); AID 652115; in the data active = inhibition above about 15%; inconclusive = no clear call, values can overlap the other calls
DENV2 CPE – DENV2-induced cell death inhibition; DENV2-infected cells, cytopathic effect rescue, plate reader; CPE inhibition, % at 9.99 µM; actives 1.7% (n = 350,000); AID 651640; in the data active = CPE inhibition above about 20%, passing the limit was not always enough; inconclusive = no clear call, values can overlap the other calls; tested in BHK-21 cells
CaV13 FRET inh – Disruptors of the CACNA1D IQ motif to Ca2+-dependent inactivation inhibitor domain association, primary screening, Förster resonance energy transfer in intact living …; HEK cells, CFP/YFP FRET ICDI-IQ, plate reader, 10 min; percent FRET-ratio fall versus neutral wells; AID 743397; actives 0.098% (n = 340,000); inhibition, % at 12.3 µM;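 active = mean replicate inhibition of at least 30% and at least 1% of replicates passing that level; inconclusive = only one of the two criteria is met; inactive = neither criterion is met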
A number is an active result; - = inactive; ? = inconclusive; . = no result given; ! = not active in a repeat. This is a sample that favours compounds with a hit; in the whole collection about 2.7% have one here.

SMILES | AF4-AF9 inh | S100A4 MyoIIA | SIRT5 inh | DENV2 CPE | CaV13 FRET inh
O=C(Nc1ccccc1F)N[C@@H]1CC[C@@H](CCNC(=O)C2CCCCC2)O[C@@H]1CO | - | - | - | - | .
COc1ccccc1CCNS(=O)(=O)CCNC(=O)c1ccc2c(c1)OCO2 | - | - | - | 40 | -
CN(C)CCOC(=O)NCC12CC3CC(CC(C3)C1)C2 | - | - | 21 | - | -
COc1ccc(S(=O)(=O)N2CCCCCC2)cc1C(=O)N(C)CCOc1ccc(Cl)cc1 | - | - | - | - | -
COc1ccc(S(=O)(=O)N(C)C[C@@H]2OCCCC[C@@H](C)Oc3ccc(NC(=O)Nc4cccc5ccccc45)cc3C(=O)N([C@H](C)CO)C[C@H]2C)cc1 | - | - | - | - | .
C[C@@H]1CN([C@@H](C)CO)S(=O)(=O)c2ccc(C#CCN(C)C)cc2O[C@@H]1CN(C)Cc1ccccn1 | - | - | - | - | .
COc1ccccc1C#Cc1cnc2c(c1)C(=O)N([C@@H](C)CO)C[C@H](C)[C@@H](CN(C)S(=O)(=O)c1cn(C)cn1)O2 | - | - | - | - | .
O=S(=O)(c1cccc(F)c1)N1CC[C@@H]2[C@H]1c1cc(C#Cc3cccc(F)c3)ccc1N[C@@H]2CO | . | . | . | - | .
C[C@H](NC(=O)C1CCN(C(=O)[C@H](Cc2ccccc2)NC(=O)OC(C)(C)C)CC1)C(=O)O | - | - | - | - | -
CO[C@@H]1CN(C)C(=O)c2cc(NC(=O)c3ccccc3F)ccc2OC[C@@H](C)N(CC2CCOCC2)C[C@H]1C | - | - | - | - | .
C[C@@H]1CCCCO[C@H](CN(C)C(=O)Nc2ccc(F)cc2)[C@H](C)CN([C@@H](C)CO)C(=O)c2cc(NS(C)(=O)=O)ccc2O1 | - | - | - | - | .
CCCCC(=O)Nc1ccc2c(c1)nc(CCNC(=O)c1ccco1)n2C | - | - | 23 | - | -
COc1ccc(C#Cc2ccc3c(c2)O[C@@H](CN(C)C(=O)Nc2cccc(OC)c2)[C@H](C)CN([C@@H](C)CO)S3(=O)=O)cc1 | - | - | 16.1! | - | -
O=C(C[C@@H]1C[C@H]2c3cc(NC(=O)Nc4ccccc4F)ccc3O[C@H]2[C@@H](CO)O1)NCc1cc(F)ccc1F | - | - | - | - | .
CSc1ccc(/C=C/C(=O)OCC(=O)N2CCN(S(=O)(=O)c3ccc(C)cc3C)CC2)cc1 | - | - | - | 25 | -
C[C@@H]1CN([C@H](C)CO)C(=O)c2cccc(NC(=O)c3ccc(-c4nccs4)cc3)c2O[C@@H]1CN(C)Cc1ccc(C(F)(F)F)cc1 | - | - | 17 | - | .
CN(C)C(=O)C[C@@H]1CC[C@H]2[C@H](COc3ccc(NC(=O)C4CCOCC4)cc3C(=O)N2C)O1 | - | - | - | ? | .
O=c1cc(-c2ccccc2)nc(Sc2ccc([N+](=O)[O-])cc2[N+](=O)[O-])[nH]1 | - | - | - | - | -
COc1ccccc1N1CCN(C(C)C(=O)N2CC(C)OC(C)C2)CC1 (configuration not stated) | - | - | 19.8 | - | -
COc1cccc(CNC(=O)[C@@H]2[C@@H](CO)[C@@H]3Cn4c(cccc4=O)[C@H]2N3C(=O)C2CCCCC2)c1 | - | - | - | - | .
C[C@H](CO)N1C[C@H](C)[C@H](CN(C)S(=O)(=O)c2ccc(C#N)cc2)Oc2ncc(C#Cc3ccccc3)cc2C1=O | - | - | - | - | .
CCO[C@H]1OC(C(=O)NCc2nc3ccccc3[nH]2)=C[C@@H](c2csc3ccccc23)[C@@H]1CCCO | - | - | - | ? | -
O=C(N[C@H]1CC[C@H](CCn2cc(C3(O)CCCC3)nn2)O[C@H]1CO)C1CCOCC1 | - | - | . | 32 | .
CC(C)C[C@@H]1CN(CCCC[C@H]2CNC(=O)C(=O)N2CCC2CCCCC2)C(=O)C(=O)N1Cc1ccccc1 | - | - | - | 24 | -
